The source made the active and inactive calls. The calls are words filed in the database; no cut-off is given here.
Legend:
SNB-75 = assay: Growth inhibition of human SNB75 cells after 48 hrs by SRB assay; type: functional; details: SNB-75, 48 h
U-373MG ATCC [1] = assay: Cell cycle arrest in human U373 cells assessed as accumulation at G2/M phase at 2 uM after 24 to 48 hrs by propidium iodide staining-based flow cytometry; type: functional; details: 7.5 uM, in the assay text read “at 7.5 uM” for “at 2 uM”
In short: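 Cells were exposed to compound at the IC50 for each line from the 72 h MTT assay, or to a reference HDAC inhibitor at 2 μM. Cell cycle distribution was analyzed after 24 and 48 h. Results are mean ± SD of three independent experiments, with p values against control cells.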

[2] = target: T1, NAD-dependent protein deacetylase sirtuin-2 (Homo sapiens) (UniProt Q8IXJ6); assay: Inhibition of SIRT2 in human U373 cells assessed as increase of alpha-tubulin acetylation after 8 hrs by Western blotting method; type: cell-based
T1 sequence (whole entry): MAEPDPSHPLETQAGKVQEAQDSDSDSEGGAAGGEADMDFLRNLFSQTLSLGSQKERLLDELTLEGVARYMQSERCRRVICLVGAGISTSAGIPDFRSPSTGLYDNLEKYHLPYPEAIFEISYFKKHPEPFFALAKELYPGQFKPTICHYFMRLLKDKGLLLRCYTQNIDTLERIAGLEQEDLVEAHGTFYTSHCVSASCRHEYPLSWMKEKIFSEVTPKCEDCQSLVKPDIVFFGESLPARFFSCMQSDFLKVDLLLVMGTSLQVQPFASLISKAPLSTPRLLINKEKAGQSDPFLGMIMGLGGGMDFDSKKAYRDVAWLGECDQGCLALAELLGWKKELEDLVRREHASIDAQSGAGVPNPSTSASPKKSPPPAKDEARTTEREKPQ

HCT-116 = assay: Antiproliferative activity against human HCT116 cells expressing wild type p53 after 72 hrs by MTT assay; type: functional, cell-based
In short: (§1)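 MTT assay: cells in RPMI 1640 with 10% heat-inactivated FCS at 37 °C and 5% CO2 were seeded 24 h before treatment. They were exposed 72 h to compound at 0.01–100 μM, with DMSO as solvent.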

U-373MG ATCC [3] = assay: Inhibition of spheroid forming capacity of human U373 cells assessed as decrease in surface area of tumor spheroids at 5 to 10 uM treated for 24 hrs measured after 96 hrs by bright field microscopic method; type: functional, cell-based
In short: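 Spheroids formed from 1 × 10^3 cells in 25 μL. Cells were pretreated 24 h with compound then left untreated 96 h, or untreated spheroids were cultured 96 h with compound. Surface measured from bright-field images; volume in voxels from 3D plots after image segmentation. Mean ± SD of three independent experiments.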

SK-MEL-2 = assay: Growth inhibition of human SK-MEL-2 cells after 48 hrs by SRB assay; type: functional; details: SK-MEL-2, 48 h
U-373MG ATCC [4] = assay: Inhibition of 3D tumor-like growth of human U373 cells assessed as decrease in ATP level at 5 to 10 uM treated for 24 hrs measured after 96 hrs by CellTiter-Glo assay; type: functional, cell-based
786-0 = assay: Growth inhibition of human 786-0 cells after 48 hrs by SRB assay; type: functional; details: 786-0, 48 h
[5] = target: T1, NAD-dependent protein deacetylase sirtuin-2 (Homo sapiens); assay: Inhibition of SIRT2 in human U373 cells assessed as increase of alpha-tubulin acetylation at 5 uM after 8 hrs by Western blotting method relative to control; type: cell-based
[6] = target: T2, NAD-dependent protein deacetylase sirtuin-2 (Homo sapiens, UniProt Q8IXJ6); assay: Inhibition of N-terminal His-tagged recombinant human SIRT-2 expressed in Escherichia coli using Fluor-de-Lys-SIRT1 as substrate after 15 mins by fluorescence assay
T2 sequence (Q8IXJ6 whole entry): T1 sequence (whole entry)

MDA-MB-231 = assay: Growth inhibition of human MDA-MB-231 cells after 48 hrs by SRB assay; type: functional; details: MDA-MB-231, 48 h
T98G = assay: Antiproliferative activity against human T98G cells after 72 hrs by MTT assay; type: functional, cell-based; in short: as §1
MCF7 = assay: Growth inhibition of human MCF7 cells after 48 hrs by SRB assay; type: functional; details: MCF7, 48 h
[7] = target: T1, NAD-dependent protein deacetylase sirtuin-2 (Homo sapiens); assay: Inhibition of SIRT2 in human U373 cells assessed as increase of alpha-tubulin acetylation at 2.5 uM after 8 hrs by Western blotting method relative to control; type: cell-based
[8] = Selectivity index, ratio of IC50 for mouse astrocytes to IC50 for human U373 cells
[9] = target: T3, NAD-dependent protein deacetylase sirtuin-1 (Homo sapiens) (UniProt Q96EB6); assay: Inhibition of SIRT1 in human U373 cells assessed as increase of histone H3K56 acetylation at 10 to 25 after 8 to 24 hrs by Western blotting method; type: cell-based
T3 sequence (whole entry): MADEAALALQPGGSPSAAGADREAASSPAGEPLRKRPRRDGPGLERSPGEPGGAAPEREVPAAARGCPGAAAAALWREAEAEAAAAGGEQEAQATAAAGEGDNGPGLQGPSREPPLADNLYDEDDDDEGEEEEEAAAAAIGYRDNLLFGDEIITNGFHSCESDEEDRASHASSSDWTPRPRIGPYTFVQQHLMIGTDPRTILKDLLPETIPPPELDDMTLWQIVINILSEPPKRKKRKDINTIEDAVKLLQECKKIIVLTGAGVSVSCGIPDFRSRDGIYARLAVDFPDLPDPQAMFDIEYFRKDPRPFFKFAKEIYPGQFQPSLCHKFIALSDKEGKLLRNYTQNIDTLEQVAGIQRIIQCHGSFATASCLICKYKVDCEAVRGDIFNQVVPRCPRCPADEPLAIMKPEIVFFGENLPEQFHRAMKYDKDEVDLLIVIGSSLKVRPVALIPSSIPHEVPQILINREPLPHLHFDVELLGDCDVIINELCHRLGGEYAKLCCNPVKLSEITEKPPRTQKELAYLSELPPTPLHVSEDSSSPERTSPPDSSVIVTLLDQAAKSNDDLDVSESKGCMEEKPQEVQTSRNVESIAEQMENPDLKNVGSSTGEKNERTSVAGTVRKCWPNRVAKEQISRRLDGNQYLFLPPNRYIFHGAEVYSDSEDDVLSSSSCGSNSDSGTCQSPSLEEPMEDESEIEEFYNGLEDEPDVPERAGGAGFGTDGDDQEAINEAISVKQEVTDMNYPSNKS
In short: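 Cells treated with the compound, then histone H3K56 acetylation assessed by Western blot on histone extracts; histone H1 or Coomassie staining as loading control.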

[10] = Cytostatic activity against human U373 cells at 10 uM after 72 hrs by quantitative videomicroscopy relative to control; type: functional, U-373MG ATCC
In short: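 Cells were grown in 25 cm2 flasks, and phase-contrast images were recorded every 4 min over 72 h, in triplicate. Global growth is cell count on the last image divided by cell count on the first, at 24, 48 and 72 h. The GGR index is treated GG divided by control GG.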

[11] = Potency index, ratio of AGK2 IC50 to test compound IC50 for human U373 cells; type: functional, U-373MG ATCC
CAKI-1 = assay: Growth inhibition of human Caki1 cells after 48 hrs by SRB assay; type: functional; details: CAKI-1, 48 h
Hs 683 = assay: Antiproliferative activity against human Hs683 cells after 72 hrs by MTT assay; type: functional, cell-based; details: Hs 683, 72 h; in short: as §1

Compound: CC(C)(C)OC(=O)Nc1ccc2c(c1)C(NC(=O)Nc1cccc(C#N)c1)CC(C)(C)O2 (stereo not given)
- GI50 (SNB-75): 5.89 µM
- Activity (U-373MG ATCC [1]): Active
- inhibition [2]: Dose-dependent effect
- Activity (HCT-116): Active
- inhibition (U-373MG ATCC [3]): Active
- GI50 (SK-MEL-2): 5.37 µM
- inhibition (U-373MG ATCC [4]): Active
- GI50 (786-0): 7.59 µM
- fold change (FC) [5]: 5.9
- IC50 [6]: 4.2 µM
- GI50 (MDA-MB-231): 4.27 µM
- IC50 (T98G): 14 µM
- GI50 (MCF7): 2.14 µM
- fold change (FC) [7]: 1.4
- Ratio IC50 [8]: >10
- inhibition [9]: Active
- Activity [10]: 70%
- Ratio IC50 [11]: 6 - 14
- GI50 (CAKI-1): 2.45 µM
- IC50 (Hs 683): 4 to 5.8 µM

— ChEMBL document CHEMBL4052637, “Discovery and Characterization of R/S-N-3-Cyanophenyl-N'-(6-tert-butoxycarbonylamino-3,4-dihydro-2,2-dimethyl-2H-1-benzopyran-4-yl)urea, a New Histone Deacetylase Class III Inhibitor Exerting Antiproliferative Activity against Cancer Cell Lines” (J Med Chem, 2017)
